This excerpt belongs to a sample that is enriched for hits.
Insulin prom act = activators of insulin promoter-driven GFP, primary screen, imaging, TRM-6 cells (human fetal islet line), eGFP reporter, cell count; AID 1296, 2008; plate-scaled: unstimulated 0, stimulated control 100; 130,000 compounds, 0.81% hits; activation, % at 2 µM;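 active means activation at 2 µM above a set limit, confirmed on inspection of the cell images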;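 further: share of cells whose green reporter signal exceeds an intensity cutoff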
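Test system: TRM-6 insulin promoter–eGFP reporter cells / Quantity: 1,000 cells per well / Reagent: tamoxifen inducer, 0.75 µM, in seeding medium / Compound dosing: 2 µM final, single concentration / Schedule: overnight tamoxifen, then two-day compound incubation at 37 °C / Measured by: automated fluorescence imaging of paraformaldehyde-fixed, Hoechst-counterstained cells, green channel / Read-out: percent activation from GFP-positive cell fraction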
* hit, by the source's call.

SMILES	Insulin prom act
CC12CCC(C(=O)Nc3ccccc3N3CCOCC3)(CC1=O)C2(C)C (stereo unspecified)	8
COc1ccccc1-c1c(C#N)c(N)nc2c1CCc1ccccc1-2	9
COc1ccc(N(C(=O)Cn2nnc3ccccc32)C(C(=O)NC(C)(C)C)c2ccc(OC)c(O)c2)cc1 (stereo unspecified)	-7
COC(=O)CNc1ccc2c(c1)OCO2	393
CC(C)CNC(=O)NC(=O)COC(=O)c1cc(F)cc(F)c1	333*
O=C(O)c1ccc(NC(=O)C2(c3ccccc3)CCOCC2)cc1	494*
Cc1ccc(Nc2nnc(SCC(=O)Nc3cccnc3Cl)s2)cc1C	-7
O=Cc1ccc(-c2cc(Cl)ccc2Cl)[nH]1	147
CN(C)/C=N/c1ncc(-c2ncc(C(F)(F)F)cc2Cl)cn1	-6
CCOC(=O)N1CCN(C(=O)CSc2ncccn2)CC1	186*
CCCn1c(=O)c2c(nc3n2CCS3)n(C)c1=O	128
CCn1c(SCC(=O)NCc2cccs2)nc2c1c(=O)n(C)c(=O)n2C	-9
COCC(C)NC(=O)NC(=O)c1ccc(Cl)cc1 (stereo unspecified)	77*
CC(=O)Nc1ccc(NC(=O)C(C)OC(=O)c2ccc(C)s2)cc1 (stereo unspecified)	0
Cc1ccc(C)c(NC(=O)Cn2nnc(-c3ccc(N4CCOCC4)cc3)n2)c1	0
Cc1ccc(-c2noc(CN(C(=O)c3cccs3)C(C)C)n2)cc1	9
COc1ccc(NC(=S)NNC(=O)c2nnn(-c3ccccc3)c2C)cc1	3
CC(=O)N(c1nc(CCl)cs1)c1c(C)cc(C)cc1C	3
O=C(NCCCn1ccnc1)C(=O)c1c[nH]c2ccccc12	-10
COc1cc(/C=N/NC(=O)c2ccoc2C)cc(OC)c1OC	3
COc1ccc(NC(=O)/C(C#N)=C/c2ccc(OCc3ccccc3F)cc2)cc1	-7
Cc1nc([N+](=O)[O-])c(C(=O)OCc2cccc(Br)c2)n1C	-7
Cc1ccsc1/C=N\NC(=O)c1cc(C(C)(C)C)[nH]n1	0
CC1CCCCC1NC(=S)NC(=O)c1ccccc1Br (stereo unspecified)	0
COc1ccc(NC(=O)N2CCC(c3nc4ccccc4[nH]3)CC2)cc1	-2
SMILES	Insulin prom act
O/C(=C\c1ccc2ccccc2n1)c1ccc(O)cc1O	143
COc1cc(CCC(=O)Nc2ccc(Cl)c(C(F)(F)F)c2)cc(OC)c1OC	277*
Cn1nnnc1SCSc1nnnn1C	625*
CN(Cc1ccccc1F)c1nc(-c2cccs2)nc2ccccc12	3
Clc1ccccc1-c1nnc2sc(-c3cccs3)nn12	0
CC1CCCC(C)N1C(=O)COC(=O)C(Cc1ccccc1)NC(=O)c1cccs1 (stereo unspecified)	158
NNC(=O)[C@H]1C[C@@H]1c1ccccc1	7
Cc1ccc(C(=O)N/C(=C\c2ccc(-c3cccc([N+](=O)[O-])c3)o2)C(=O)NC(C)(C)C)cc1	-7
Cn1c(CN2CCN(C(=O)c3ccc(F)cc3)CC2)nc2cc([N+](=O)[O-])ccc21	2
CCOC(=O)C1CCCN(C2CC(=O)N(c3ccccc3)C2=O)C1 (stereo unspecified)	0
COc1ccc(C(=O)/C=C/c2ccc(OC(=O)c3cc(OC)c(OC)c(OC)c3)cc2)cc1	8
O=C(COC(=O)C1CC(O)CN1C(=O)Oc1ccccc1)c1ccc(Br)cc1 (stereo unspecified)	0
c1ccc(-c2nn3nnnc3c3ccccc23)cc1	174
CC1(C)CC(=O)C(C=N)=C(O)C1	4
O=C1c2cccnc2C(O)N1Cc1ccc(F)cc1 (stereo unspecified)	6
COc1cccc(N(CC(=O)NCCSc2ccc(Cl)cc2)S(C)(=O)=O)c1	93*
CCOc1ccc(CNC(=S)N/N=C\c2ccc([N+](=O)[O-])cc2)cc1	0
CCc1nnc(NS(=O)(=O)c2ccc(NC(=O)/C=C/c3ccc(F)cc3)cc2)s1	275*
COc1ccccc1NC(=O)Nc1nc(C(C)(C)C)cs1	-4
Cc1cc2cc3c(cc2nc1SCC(=O)Nc1ccccc1)CCC3	7
CC(C)(C)NC(=O)CSc1nnc(-c2ccncc2)o1	192
Cc1ccc2nc(Cl)c3nnnn3c2c1	147
COc1ccc(C2CC(=O)c3sc(NC(C)=O)nc3C2)cc1 (stereo unspecified)	0
Cc1onc(-c2ccccc2)c1C(=O)N1CCCN(C(=O)c2c(-c3ccccc3)noc2C)CC1	-3
COc1ccc(C2C(C(C)=O)=C(Nc3ccccc3)CC(C)(O)C2C(C)=O)cc1OC (stereo unspecified)	215
Cc1noc(C)c1S(=O)(=O)N1CCC(C(=O)NCCc2ccc(S(N)(=O)=O)cc2)CC1	-10
Cn1c(SCCOc2ccccc2Cl)nnc1-c1ccncc1	538*
Cc1ccc(S(=O)(=O)N2CCCC2C(=O)OCc2ccco2)cc1 (stereo unspecified)	579*
Cc1ccc2nc(SC(C)C(=O)Nc3cccc([N+](=O)[O-])c3)[nH]c2c1 (stereo unspecified)	0
COc1cc(OC)c(OC)cc1CNc1cc(C)ccc1OC	9

Assay outcomes (PubChem BioAssay)
